Source: ChEMBL document CHEMBL4270671, “Pathway-Based Drug Repositioning for Cancers: Computational Prediction and Experimental Validation” (J Med Chem, 2018)
Activity calls are given as the source filed them. No cut-off for these calls is given here.

Tests used:
A549 [1] = experiment: Reduction in viability of human A549 cells after 6 hrs by fluorescence assay; assay type: functional, cell-based
Summary of the method: (§1)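 A single multiplexed triplex kit read cell viability, cytotoxicity and apoptosis, with caspase-3/7 activity as the apoptosis marker. Compounds were tested over a range of concentrations on cancer lines and normal epithelial Het-1A cells, with DMSO as the vehicle control. Read-outs were compared against the DMSO wells.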

ASPC1 [2] = experiment: Reduction in viability of human AsPC1 cells after 6 hrs by fluorescence assay; assay type: functional, cell-based; summary of the method: as §1
Caco-2 [3] = experiment: Reduction in viability of human Caco2 cells after 6 hrs by fluorescence assay; assay type: functional, cell-based; summary of the method: as §1
HET-1A [4] = experiment: Reduction in viability of human HET-1A cells after 6 hrs by fluorescence assay; assay type: cell-based; summary of the method: as §1
PC-3 [5] = experiment: Reduction in viability of human PC3 cells after 6 hrs by fluorescence assay; assay type: functional, cell-based; summary of the method: as §1
Caco-2 [6] = experiment: Induction of apoptosis in human Caco2 cells assessed as increase in caspase 3/7 activity after 6 hrs by caspase glo 3/7 assay; assay type: functional, cell-based; summary of the method: as §1
A549 [7] = experiment: Induction of apoptosis in human A549 cells assessed as increase in caspase 3/7 activity after 6 hrs by caspase glo 3/7 assay; assay type: functional, cell-based; summary of the method: as §1
PC-3 [8] = experiment: Induction of apoptosis in human PC3 cells assessed as increase in caspase 3/7 activity after 6 hrs by caspase glo 3/7 assay; assay type: functional, cell-based; summary of the method: as §1
ASPC1 [9] = experiment: Induction of apoptosis in human AsPC1 cells assessed as increase in caspase 3/7 activity after 6 hrs by caspase glo 3/7 assay; assay type: functional, cell-based; summary of the method: as §1
A549 [10] = experiment: Cytotoxicity against human A549 cells after 6 hrs by fluorescence assay; assay type: functional, cell-based; summary of the method: as §1
HET-1A [11] = experiment: Cytotoxicity against human HET-1A cells after 6 hrs by fluorescence assay; assay type: cell-based; summary of the method: as §1
ASPC1 [12] = experiment: Cytotoxicity against human AsPC1 cells after 6 hrs by fluorescence assay; assay type: functional, cell-based; summary of the method: as §1
PC-3 [13] = experiment: Cytotoxicity against human PC3 cells after 6 hrs by fluorescence assay; assay type: functional, cell-based; summary of the method: as §1
Caco-2 [14] = experiment: Cytotoxicity against human Caco2 cells after 6 hrs by fluorescence assay; assay type: functional, cell-based; summary of the method: as §1
HET-1A [15] = experiment: Induction of apoptosis in human HET-1A cells assessed as increase in caspase 3/7 activity after 6 hrs by caspase glo 3/7 assay; assay type: cell-based; summary of the method: as §1

## CN1[C@@H]2CCC[C@H]1CC(NC(=O)c1nn(C)c3ccccc13)C2 (stereo partly specified)
A549 [1]
  Activity: inactive
ASPC1 [2]
  Activity: inactive
Caco-2 [3]
  Activity: inactive
HET-1A [4]
  Activity: Toxic
PC-3 [5]
  Activity: inactive

## CC(=O)Oc1ccccc1C(=O)Nc1ncc([N+](=O)[O-])s1
Caco-2 [6]
  Activity: inactive
A549 [7]
  Activity: inactive
PC-3 [8]
  Activity: inactive
ASPC1 [9]
  Activity: inactive

## CC[C@H]1OC(=O)[C@H](C)[C@@H](O[C@H]2C[C@@](C)(OC)[C@@H](O)[C@H](C)O2)[C@H](C)[C@@H](O[C@@H]2O[C@H](C)C[C@H](N(C)C)[C@H]2O)[C@](C)(O)C[C@@H](C)[C@@H]2N[C@@H](COCCOC)O[C@H]([C@H]2C)[C@]1(C)O [DIRITHROMYCIN]
A549 [1]
  Activity: inactive
ASPC1 [2]
  Activity: inactive
Caco-2 [3]
  Activity: inactive
HET-1A [4]
  Activity: Toxic
PC-3 [5]
  Activity: inactive

## COC(=O)C1=C(C)NC(C)=C(C(=O)OCCN(C)Cc2ccccc2)C1c1cccc([N+](=O)[O-])c1 (stereo unspecified) [NICARDIPINE]
A549 [1]
  Activity: Dose-dependent effect
Caco-2 [6]
  Activity: Dose-dependent effect
PC-3 [8]
  Activity: Dose-dependent effect
A549 [10]
  Activity: Dose-dependent effect
ASPC1 [2]
  Activity: Dose-dependent effect
Caco-2 [3]
  Activity: Dose-dependent effect
HET-1A [4]
  Activity: Dose-dependent effect
HET-1A [11]
  Activity: Dose-dependent effect
ASPC1 [12]
  Activity: Dose-dependent effect
PC-3 [13]
  Activity: Dose-dependent effect
PC-3 [5]
  Activity: Dose-dependent effect
Caco-2 [14]
  Activity: Dose-dependent effect
HET-1A [15]
  Activity: Dose-dependent effect

## O=C(Nc1ccc([N+](=O)[O-])cc1Cl)c1cc(Cl)ccc1O [NICLOSAMIDE]
A549 [1]
  Activity: Dose-dependent effect
Caco-2 [6]
  Activity: Active
A549 [7]
  Activity: Active
PC-3 [8]
  Activity: Dose-dependent effect
ASPC1 [2]
  Activity: Dose-dependent effect
Caco-2 [3]
  Activity: Dose-dependent effect
HET-1A [4]
  Activity: Dose-dependent effect
PC-3 [5]
  Activity: Dose-dependent effect
ASPC1 [9]
  Activity: Active

## OC1(c2ccc(Cl)c(C(F)(F)F)c2)CCN(CCCC(c2ccc(F)cc2)c2ccc(F)cc2)CC1 [PENFLURIDOL]
A549 [1]
  Activity: Dose-dependent effect
Caco-2 [6]
  Activity: Dose-dependent effect
A549 [7]
  Activity: Dose-dependent effect
PC-3 [8]
  Activity: Dose-dependent effect
A549 [10]
  Activity: Dose-dependent effect
ASPC1 [2]
  Activity: Dose-dependent effect
Caco-2 [3]
  Activity: Dose-dependent effect
HET-1A [4]
  Activity: Dose-dependent effect
HET-1A [11]
  Activity: Dose-dependent effect
ASPC1 [12]
  Activity: Dose-dependent effect
PC-3 [13]
  Activity: Dose-dependent effect
PC-3 [5]
  Activity: Dose-dependent effect
Caco-2 [14]
  Activity: Dose-dependent effect
ASPC1 [9]
  Activity: Active
HET-1A [15]
  Activity: Dose-dependent effect

## CN(C)CCCN1c2ccccc2Sc2ccccc21 [PROMAZINE]
A549 [1]
  Activity: Dose-dependent effect
Caco-2 [6]
  Activity: Dose-dependent effect
A549 [7]
  Activity: Dose-dependent effect
PC-3 [8]
  Activity: Dose-dependent effect
A549 [10]
  Activity: Dose-dependent effect
ASPC1 [2]
  Activity: Dose-dependent effect
Caco-2 [3]
  Activity: Dose-dependent effect
HET-1A [4]
  Activity: Dose-dependent effect
HET-1A [11]
  Activity: Dose-dependent effect
ASPC1 [12]
  Activity: Dose-dependent effect
PC-3 [13]
  Activity: Dose-dependent effect
PC-3 [5]
  Activity: Dose-dependent effect
Caco-2 [14]
  Activity: Dose-dependent effect
ASPC1 [9]
  Activity: Active
HET-1A [15]
  Activity: Dose-dependent effect
